# Calb biofilm kill = mixture kills Candida albicans biofilm cells; inhibition, % at 7.6 µM; 0.02% of 120,000 active; C. albicans biofilm persisters + clotrimazole, fluorescence viability; primary screen in compound mixtures of four per well;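 note: compounds exposed to preformed 24 h biofilms for 48 h; 0% = untreated biofilm control and 100% = clotrimazole plus chlorhexidine kill blank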
#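 Test system: C. albicans CAF4-2 wild-type biofilms; buffer or medium: RPMI/MOPS medium, pH 7.0; schedule: 24 h biofilm formation, then 48 h compound exposure, 37 °C; detection: Alamar Blue fluorescence; measure: percent inhibition of biofilm viability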
# Arbovirus anti = arbovirus infection inhibition | AID 1251 | arbovirus infection cell-based antiviral screen | 0.37% of 200,000 active | inhibition, % at 10 µM; in the data active = inhibition above about 30%
# m-calpain inh = inhibitors of pig calpain II; purified calpain II, fluorogenic peptide substrate, 30 min; inhibition, % at 16 µM; 0.37% of 220,000 active; AID 1236;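 active = inhibition above about 50%, limit read from the data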
# Mcl1-Bid inh = Mcl-1/Bid interaction inhibition. Q07820. TR-FRET Mcl-1/Bid-Dy647 peptide binding, 1536-well. 0.97% of 220,000 active. inhibition, % at 21.7 µM;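 active = compounds that cut the binding signal by more than half at the single screening dose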;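 note: His-tagged Mcl-1 with europium anti-His antibody binding Bid BH3 peptide; 0% = Mcl-1 plus peptide wells and 100% = peptide-only wells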
# Target sequence (Q07820 whole entry, looked up): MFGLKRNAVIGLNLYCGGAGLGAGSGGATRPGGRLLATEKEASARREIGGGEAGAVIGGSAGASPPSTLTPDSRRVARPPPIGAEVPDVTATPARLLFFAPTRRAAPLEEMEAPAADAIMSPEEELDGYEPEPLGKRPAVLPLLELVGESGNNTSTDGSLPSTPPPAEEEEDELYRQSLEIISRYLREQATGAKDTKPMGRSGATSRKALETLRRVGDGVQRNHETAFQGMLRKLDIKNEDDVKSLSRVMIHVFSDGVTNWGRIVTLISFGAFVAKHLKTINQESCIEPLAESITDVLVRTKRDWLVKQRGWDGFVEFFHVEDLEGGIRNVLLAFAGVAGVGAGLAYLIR
# Mcl-1 Bim block = inhibitors of Bim-Mcl-1 interaction, human; AID 1009; 0.1% of 190,000 active; Bead-based flow cytometry, Bim peptide-Mcl-1 binding; inhibition, % at 10 µM; Q07820; in the data active = inhibition above about 40%;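 note: 0% = no compound tracer wells and 100% = peptide blocker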
# Mcl1 Noxa PPI = Mcl-1/Noxa interaction inhibition | 1.5% of 220,000 active | Q07820 | TR-FRET Mcl-1/Noxa peptide binding, 2 h | inhibition, % at 21.7 µM | AID 1022;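 active = compounds that cut the protein-peptide binding signal by more than 50% relative to plate controls in a single-dose test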;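 note: His-tagged Mcl-1 with rhodamine Noxa BH3 peptide and terbium anti-His antibody; 0% = Mcl-1 plus Noxa peptide wells and 100% = peptide-only wells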
# Starred values were filed as active, the others as inactive; i = inactive; . = no result given. Only some compounds are listed: those with a hit (about 2.8% of all), similar ones and a draw of the others.
SMILES,Calb biofilm kill,Arbovirus anti,m-calpain inh,Mcl1-Bid inh,Mcl-1 Bim block,Mcl1 Noxa PPI
O=C(NNc1nc(=O)c2cccnc2s1)c1ccccc1O,31,10,7,-74,-1,0
O=C(CSc1nnc(-c2ccncc2)o1)NCc1ccccc1Cl,20,-3,-4,101*,0,1
O=C(c1ccc(Cn2c(=S)[nH]c3cc4c(cc3c2=O)OCO4)cc1)N1CCN(c2ncccn2)CC1,-4,-3,-290,-42,-1,8
Oc1ccccc1N=Nc1ccccc1O,12,-30,68*,-33,-6,12
O=CNCC(=O)NCCc1ccc(Cl)cc1,.,37*,-12,-27,-4,17
Cc1cc(C)n2nc(C(=O)N/N=C/c3ccco3)nc2n1,21,.,-15,-66,.,-20
O=C(CNC(=O)c1ccc(N2C(=O)c3ccccc3C2=O)cc1)OCC(=O)c1ccc(Cl)cc1,8,13,20,7,-5,-11
CN(C)S(=O)(=O)c1cc(C(=O)NCC2CCCO2)c(Cl)cc1Cl (stereo not drawn),.,-1,0,-4,-3,15
Cc1ccc(CN2C(=O)N/C(=C\c3cccn3-c3cccc(C(=O)O)c3)C2=O)cc1,9,1,-3,-37,-1,41
CCCCn1c(N)c(NCC(C)C)c(=O)[nH]c1=O,11,1,-20,-49,-17,22
CCOCCCNc1ccc(N2C(=O)C3CCCCC3C2=O)cc1[N+](=O)[O-] (stereo not drawn),2,1,59*,-3,-3,16
O=C(O)C(O)Cc1c[nH]c2ccccc12 (stereo not drawn),13,7,12,1,-3,25
O=C1c2cccnc2C(Nc2cccc(F)c2)N1Cc1ccco1 (stereo not drawn),7,2,-3,-24,0,3
COc1cc(/C=C(\C#N)c2[nH]nc(N)c2C#N)cc(OC)c1O,.,5,-26,12,0,56*
COc1ccc(C(=O)Nc2nc3cc4c(cc3s2)OCO4)c(OC)c1,8,.,-325,51*,.,52*
Cc1c(NC(=O)c2ccc(-c3ccc([N+](=O)[O-])cc3Cl)o2)c(=O)n(-c2ccccc2)n1C,13,1,44,-3,0,1
O=C1NC(=S)N/C1=C/c1ccc(-c2c(Br)cc([N+](=O)[O-])cc2Br)o1,.,-25,-36,98*,-2,86*
O=C(NCc1ccco1)c1cccc(Nc2nc3ccc(Br)cc3[nH]2)c1,.,-31,82*,0,-6,24
Cc1ccccc1OCC(O)Cn1c(=N)n(Cc2ccccc2)c2ccccc21 (stereo not drawn),30*,.,-5,-4,.,3
O=[N+]([O-])c1cc(/C=N/n2cnnc2)ccc1N1CCCC1,19,4,62*,46,1,9
O=C1Nc2ccccc2/C1=C/c1cnc(-c2ccccc2)[nH]1,16,.,23,9,.,65*
Cc1ccc(Nc2cc(-n3nc(C)cc3C)ncn2)c(C)c1,.,-3,29,-14,5,56*
CCC(C(=O)O)P(=O)(c1ccc(Cl)cc1)c1ccc(Cl)cc1 (stereo not drawn),8,-4,22,-22,0,13
Cc1ccc(S(=O)(=O)Nc2ccccc2C(=O)Nc2nc(-c3ccc(F)cc3)cs2)cc1,14,-34,-59,-8,-8,12
COc1cc(C(=O)Nc2nc(-c3ccc(C)cc3)cs2)ccc1OCC(=O)N1CCOCC1,7,91*,-3,-3,-4,-14
SMILES,Calb biofilm kill,Arbovirus anti,m-calpain inh,Mcl1-Bid inh,Mcl-1 Bim block,Mcl1 Noxa PPI
COc1cc(/C=C2\SC(c3ccc(C)cc3)=NC2=O)cc(OC)c1OC,.,-13,1,-3,-6,.
COc1ccc2c(c1)c1nc3ccccc3nc1n2Cc1ccc(OC)c(OC)c1,11,33*,12,6,-3,-11
Cc1ccc2nc(-c3ccccc3)c(CC(=O)O)c(C(=O)O)c2c1,28,-5,-30,1,0,3
C/C(=N\NC(=O)COc1ccc(C(C)(C)C)cc1)c1ccc2c(c1)OCCO2,14,8,12,-4,65*,5
O=[N+]([O-])c1ccc(NCc2ccc(Cl)cc2)nc1,26,.,80*,0,.,0
COc1ccc(-c2cnnc(N/N=C/c3ccc(O)cc3)n2)cc1,16,-4,-10,25,0,88*
Cc1cc(C)n2nc3ccccc3c2n1,.,-5,-238,-6,-1,15
COC(=O)/C=C1/N/C(=N\c2nc(C)cc(C)n2)N(c2ccc(Cl)cc2)C1=O,8,-7,-32,-10,-3,10
CN(CCO)S(=O)(=O)c1ccc2c(c1)C(=NO)c1cc(S(=O)(=O)N(C)CCO)ccc1-2,8,-1,-145,83*,5,39
CCn1ncc(NC(=S)NCCc2ccc(OC)c(OC)c2)c1C(N)=O,15,8,1,-26,1,10
CCNS(=O)(=O)c1ccc(CCC(=O)NCc2ccc(C)cc2)cc1,4,0,-19,-21,1,-6
C/C=C\C=C/C(=O)Nc1cccc(C2=NOC3(C2)C[C@H](C(N)=O)N(C(=O)Cc2ccc([N+](=O)[O-])cc2)C3)c1 (stereo partly drawn),9,.,-72,6,.,65*
Nc1c(C(=O)c2ccco2)oc2ccccc12,10,-2,7,-59,-1,13
CCN(CC)c1ccc(CNc2nc3ccccc3n2C)cc1,5,.,-5,97*,.,11
COc1ccc(NC(=O)c2ccccc2SC)cc1,4,11,90*,-18,-1,-10
CC(C)c1onc(C(=O)Nc2cccc(O)c2)c1[N+](=O)[O-],0,2,6,-10,-2,3
COc1cccc(C(=O)Nc2cccc(C(=O)NCC(C)C)c2)c1,16,-1,23,-7,-4,17
CCn1c(C)nc2cc(S(=O)(=O)C(F)(F)C(F)C(F)(F)F)ccc21 (stereo not drawn),.,-1,90*,-26,-1,10
O=C(OCCN1C(=O)c2ccccc2C1=O)c1ccccc1,15,8,-21,-4,0,5
CCOc1cc(C(=O)NC(=S)Nc2ccc(Cl)c(C(=O)O)c2)cc(OCC)c1OCC,17,.,-10,-9,.,6
O=C(CCc1ccccc1)NC(=S)NCc1ccco1,13,0,8,-34,-6,19
CCCOC(=O)c1ccc(Oc2c(-c3ccc(OCC)cc3O)n[nH]c2C)cc1,.,-44,37,21,-4,4
Cc1ccc(CNc2nc(C)nc3sc4c(c23)CCC4)cc1,.,7,9,91*,0,-16
CCC(=O)NC(=S)Nc1ccc(NC(=O)c2ccc(Br)o2)cc1,13,3,44,-24,1,10
COC(C[C@@H]1O[C@@H]1[C@@H](O)COCc1ccccc1)OC,14,.,-12,-7,.,-2
Cc1ccc2c(c1)c1cccc3c1n2CCN3CCC(N)=O,.,-13,i,-71,4,67*
O=C(COC(=O)c1ccc(F)cc1F)Nc1ccc2[nH]c(=O)[nH]c2c1,17,-2,-38,-1,0,69*
Oc1ccc(N=C/C=C/c2ccc(Br)cc2)cc1-c1nc2ccccc2s1,23,-24,-32,-20,-4,42

# Assay outcomes from PubChem.
